Assay results as given in publication PMC7305985 (Molecular cell, 2020).

How the values were obtained:
mono-nucleosomes = assay: Nucleosome binding assay; parameters: species or system Human; conditions: relative to WT KAP1; overnight 4°C, pH 7.5; Figure 5E
In short: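 GST-tagged protein, expressed in bacteria (0.1 mM IPTG, 3 hr, 37°C), was used at 2 µg with 2 µg recombinant biotinylated mono-nucleosomes. Pulldown was on StrepTactin agarose for 1 hr, with 4 washes and boiling elution. 5% input and 20% eluate were blotted with anti-GST 1:5000.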

[1] = test system: KAP1 target genes in shKAP1 HCT116 cells; assay: Reconstitution assay, RT-qPCR of KAP1 target genes; assay type: cell-based; conditions: shKAP1 HCT116, 48 hr; relative to shNT+GFP, normalized to RPL19, n=3; Figure 5H
[2] = test system: KAP1 target gene promoters; assay: FLAG ChIP-qPCR of reconstituted KAP1 proteins; assay type: cell-based; conditions: shKAP1 HCT116, FLAG ChIP-qPCR, % Input, n=3; Figures 5I, 6F
In short: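 Epitope-tagged KAP1 was re-expressed in shKAP1 HCT116 cells by 1 µg plasmid transfection over 48 hr. Anti-FLAG ChIP used 0.5% formaldehyde crosslinking (10 min) and 150 mM glycine quench. Beads were washed 4 times with each of RIPA, low-salt, high-salt, LiCl and TE buffers. Elution was 30 min at 65°C, de-crosslinking 4 hr at 65°C with proteinase K, and read-out was qPCR.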

| reduction of KAP1's ability to interact with mono-nucleosomes (mono-nucleosomes) | Molecule | restoration of KAP1 target gene expression (WT and point mutants) [1] | localization to KAP1 target gene promoters [2] |
| --- | --- | --- | --- |
| ~ 80% | E662/3A: KAP1 PHD point mutant E662/E663 to A; GST-PHD-BD or FLAG-tagged KAP1 (protein, left off: GST, N-terminal, kept) PGGGPGTLDDSATICRVCQKPGDLVMCNQCEFCFHLDCHLPALQDVPGAAWSCSLCHVLPDLKEEDGSLSLDGADSTGVVAKLSPANQRKCERVLLALFCHEPCRPLHQLATDSTFSLDQPGGTLDLTLIRARLQEKLSPPYSSPQEFAQDVGRMFKQFNKLTEDKADVQSIIGLQRFFETRMNEAFGDTKFSAVLVEPPPMSLPGAGLSSQELSGGPGDGP | but not E662/3A, restored KAP1 target gene expression | but not E662/3A, localized to all tested gene promoters |
| – | L637A: control mutation L637 in flexible loop between the PHD and BD (protein, left off: GST, N-terminal, kept) PGGGPGTLDDSATICRVCQKPGDAVMCNQCEFCFHLDCHLPALQDVPGEEWSCSLCHVLPDLKEEDGSLSLDGADSTGVVAKLSPANQRKCERVLLALFCHEPCRPLHQLATDSTFSLDQPGGTLDLTLIRARLQEKLSPPYSSPQEFAQDVGRMFKQFNKLTEDKADVQSIIGLQRFFETRMNEAFGDTKFSAVLVEPPPMSLPGAGLSSQELSGGPGDGP | restored KAP1 target gene expression | localized to all tested gene promoters |
